Measured values as given in paper PMC4091680 (Bioorganic & medicinal chemistry, 2014).
One block for each molecule: values may come before it.

Columns and labels:
HL-60 cells [1] = assay: Flow cytometric cell cycle distribution, HL-60; format: cell-based, human; settings: HL-60, 24 h
Outline: (§1)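 Per assay, 5×10^5 cells were exposed to test compound at several concentrations for 24 h. Cells were then collected, fixed in ice-cold 70% ethanol, lysed in buffer with RNase A and 0.1% Triton X-100, PI-stained and run on a flow cytometer. Phase distribution came from DNA histograms; means ± SEM of three independent experiments.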

HL-60 cells [2] = assay: Annexin-V/PI apoptosis assay, HL-60; format: cell-based, human; settings: HL-60, 24 or 48 h
HeLa cells [3] = assay: Annexin-V/PI apoptosis assay, HeLa; format: cell-based, human; settings: 24 or 48 h
[4] = tested on: caspase-3 and PARP in HL-60 cells; assay: Western blot analysis of caspase-3 and PARP; format: cell-based, human; settings: HL-60, 24 h and 48 h
Outline: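 HL-60 cells were treated with test compound at various concentrations and times, washed in ice-cold PBS and lysed on ice 30 min. Lysates were cleared at 15000 × g, 4 °C, 10 min. Per lane, 20 µg protein (BCA) was separated by SDS-PAGE (7.5–15%) and blotted to PVDF. Membranes were blocked with 5% BSA, probed overnight at 4 °C for caspase-3 and PARP, then with peroxidase secondaries and ECL. Reprobing for β-actin checked loading.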

[5] = tested on: tubulin (colchicine site); assay: Inhibition of [3H]colchicine binding to tubulin; parameters: species or system bovine; settings: for Inhibition of colchicine binding % Inhibition ± SD: tubulin 1 µM, colchicine 5 µM
Outline: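 Purified bovine brain tubulin at 0.1 mg/mL (1.0 µM) was incubated 10 min at 37 °C with 5.0 µM [3H]colchicine, test compound, 5% (v/v) DMSO and 1.0 M glutamate. Reactions were stopped with 0 °C water, filtered through two stacked DEAE-cellulose filters and washed three times with ice-cold water. Filter-bound radiolabel was counted by liquid scintillation; % inhibition ± SD.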

HeLa cells [6] = assay: Flow cytometric cell cycle distribution, HeLa; format: cell-based, human; settings: 24 h
Outline: as §1

[7] = tested on: purified bovine brain tubulin; assay: Tubulin polymerization assay; format: biochemical
Raji = assay: MTT cytotoxicity assay, Raji; format: cell-based, human; settings: 48 h
Outline: (§2)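 Cells grew in RPMI-1640 with 10% FBS, L-glutamine, penicillin and streptomycin at 37 °C, 5% CO2. They were seeded at 10,000/well overnight in 1% FBS medium, then treated 48 h with test compound at 0.1–125 µM; the solvent control was 0.1% DMSO. MTT (0.5 mg/mL final) was added for 4 h, formazan dissolved in DMSO, and absorbance read at 570 nm. Quadruplicates were taken as % of solvent control, IC50 from concentration–response curves.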

HeLa = assay: MTT cytotoxicity assay, HeLa; format: cell-based, human; settings: 48 h
Outline: as §2

inhibition of [3H]colchicine binding (in words) ([5]; compound 50 µM): Significant inhibition
SMILES: COc1cc(NC(=O)/C=C/c2c[nH]c3ccccc23)cc(OC)c1OC [Compound 3e, (E)-3-(1H-Indol-3-yl)-N-(3,4,5-trimethoxyphenyl)acrylamide]
lowest concentration giving increase in G2/M phase cells (HL-60 cells [1]): 10 µM
cells blocked in G2/M (HL-60 cells [1]; 15–30 µM): > 60%
annexin-V+/PI− and annexin-V+/PI+ fractions (apoptosis) (HL-60 cells [2]): concentration- and time-dependent increase
annexin-V+/PI− and annexin-V+/PI+ fractions (apoptosis) (HeLa cells [3]): concentration- and time-dependent increase
PARP cleavage [4]: cleavage of its substrate PARP
caspase-3 activation (cleaved fragments) [4]: induced the activation of caspase-3
lowest concentration giving increase in G2/M phase cells (HeLa cells [6]): 10 µM
cells blocked in G2/M (HeLa cells [6]; 15–30 µM): more than 80%

SMILES: COc1ccc(/C=C\c2cc(OC)c(OC)c(OC)c2)cc1O [CA-4, combretastatin A-4]
Inhibition of colchicine binding % Inhibition ± SD ([5]; compound 1 µM): 88 ± 0.3%
Inhibition of colchicine binding % Inhibition ± SD ([5]; compound 5 µM): 98 ± 0.8%

SMILES: COc1ccc(OC)c(NC(=O)/C=C/c2c[nH]c3ccccc23)c1 [Compound 3b, (E)-N-(2,5-Dimethoxyphenyl)-3-(1H-indol-3-yl)acrylamide]
antitubulin activity (in words) [7]: inactive

SMILES: COc1cc(CNC(=O)/C=C/c2c[nH]c3ccccc23)ccc1O [Compound 3g, (E)-N-(4-Hydroxy-3-methoxybenzyl)-3-(1H-indol-3-yl)acrylamide]
activity against Raji cells (in words) (Raji): weak activity

SMILES: COc1cccc(CNC(=O)/C=C/c2c[nH]c3ccccc23)c1OC [Compound 3h, (E)-N-(2,3-Dimethoxybenzyl)-3-(1H-indol-3-yl)acrylamide]
activity against HeLa cells (in words) (HeLa): weak activity

SMILES: COc1cc(NC(=O)/C=C/c2c[nH]c3ccccc23)cc(OC)c1 [Compound 3d, (E)-N-(3,5-Dimethoxyphenyl)-3-(1H-indol-3-yl)acrylamide]
antitubulin activity (in words) [7]: inactive

SMILES: COc1ccc(CNC(=O)/C=C/c2c[nH]c3ccccc23)c(OC)c1 [Compound 3i, (E)-N-(2,4-Dimethoxybenzyl)-3-(1H-indol-3-yl)acrylamide]
activity against Raji cells (in words) (Raji): weak activity

SMILES: COc1ccc(NC(=O)/C=C/c2c[nH]c3ccccc23)cc1OC [Compound 3c, (E)-N-(3,4-Dimethoxyphenyl)-3-(1H-indol-3-yl)acrylamide]
antitubulin activity (in words) [7]: inactive
